From ChEMBL document CHEMBL1156778, “Synthesis and structure-activity studies of biphenyl analogues of the tuberculosis drug (6S)-2-nitro-6-{[4-(trifluoromethoxy)benzyl]oxy}-6,7-dihydro-5H-imidazo[2,1-b][1,3]oxazine (PA-824)” (J Med Chem, 2010)
≈ marks a conversion by molar mass, not a printed value.

How the values were obtained:
[1] = test system: Mycobacterium tuberculosis; test: Antitubercular activity against Mycobacterium tuberculosis H37Rv in anaerobic condition after 7 days by low oxygen recovery assay; assay type: functional; conditions: 168 h
[2] = test system: Mycobacterium tuberculosis; test: Antitubercular activity against Mycobacterium tuberculosis H37Rv in aerobic condition after 7 days by microplate alamar blue assay; assay type: functional; conditions: 168 h
Procedure, shortened: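 M. tuberculosis H37Rv, replicating culture; 8-day microplate assay with Alamar blue added on day 7 to read growth. […] Mean of at least two independent determinations ± SD.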

Vero = test: Cytotoxicity against african green monkey Vero cells after 72 hrs by MTS assay; assay type: cell-based; conditions: Chlorocebus sabaeus
Procedure, shortened: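 VERO cells (CCL-81), 72 h exposure, tetrazolium dye read-out.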

SMILES	MIC [1] [µM]	MIC [2] [µM]	IC50 (Vero) [µM]
O=[N+]([O-])c1cn2c(n1)OC[C@@H](OCc1cccc(-c3cccc(OC(F)(F)F)c3)c1)C2	3.5 (≈ 1.52 µg/mL)	0.4 (≈ 0.174 µg/mL)	> 125
CSc1cccc(-c2cccc(CO[C@@H]3COc4nc([N+](=O)[O-])cn4C3)c2)c1	1.4 (≈ 0.556 µg/mL)	0.07 (≈ 0.0278 µg/mL)	> 125
Cc1cccc(C)c1-c1ccc(CO[C@@H]2COc3nc([N+](=O)[O-])cn3C2)cc1	0.93 (≈ 0.353 µg/mL)	0.39 (≈ 0.148 µg/mL)	> 125
Nc1cccc(-c2ccc(CO[C@@H]3COc4nc([N+](=O)[O-])cn4C3)cc2)c1	1.4 (≈ 0.513 µg/mL)	0.12 (≈ 0.044 µg/mL)	> 125
O=[N+]([O-])c1cn2c(n1)OC[C@@H](OCc1ccc(-c3ccccc3F)cc1)C2	0.67 (≈ 0.247 µg/mL)	0.19 (≈ 0.0702 µg/mL)	> 125
CSc1cccc(-c2ccccc2CO[C@@H]2COc3nc([N+](=O)[O-])cn3C2)c1	3.2 (≈ 1.27 µg/mL)	0.81 (≈ 0.322 µg/mL)	> 125
N#Cc1ccc(-c2cccc(CO[C@@H]3COc4nc([N+](=O)[O-])cn4C3)c2)cc1	4.8 (≈ 1.81 µg/mL)	0.23 (≈ 0.0866 µg/mL)	> 125
COc1cc(-c2ccc(CO[C@@H]3COc4nc([N+](=O)[O-])cn4C3)cc2)ccc1F	1.5 (≈ 0.599 µg/mL)	0.045 (≈ 0.018 µg/mL)	> 125
O=[N+]([O-])c1cn2c(n1)OC[C@@H](OCc1ccc(-c3cc(F)c(F)c(F)c3)cc1)C2	0.76 (≈ 0.308 µg/mL)	0.04 (≈ 0.0162 µg/mL)	> 125
CC(C)(C)OCc1ccc(-c2ccc(CO[C@@H]3COc4nc([N+](=O)[O-])cn4C3)cc2)cc1	3.1 (≈ 1.36 µg/mL)	0.077 (≈ 0.0337 µg/mL)	> 125
O=[N+]([O-])c1cn2c(n1)OC[C@@H](OCc1ccc(-c3cccc(C(F)(F)F)c3)cc1)C2	1.3 (≈ 0.545 µg/mL)	0.067 (≈ 0.0281 µg/mL)	> 125
CSc1ccccc1-c1ccc(CO[C@@H]2COc3nc([N+](=O)[O-])cn3C2)cc1	1.4 (≈ 0.556 µg/mL)	0.087 (≈ 0.0346 µg/mL)	> 125
CC(C)c1cccc(-c2ccc(CO[C@@H]3COc4nc([N+](=O)[O-])cn4C3)cc2)c1	4.2 (≈ 1.65 µg/mL)	0.14 (≈ 0.0551 µg/mL)	> 125
O=[N+]([O-])c1cn2c(n1)OC[C@@H](OCc1ccc(-c3cccc(O)c3)cc1)C2	3.1 (≈ 1.14 µg/mL)	0.14 (≈ 0.0514 µg/mL)	> 125
O=[N+]([O-])c1cn2c(n1)OC[C@@H](OCc1ccc(-c3cccc(OC(F)(F)F)c3)cc1)C2	1.4 (≈ 0.61 µg/mL)	0.077 (≈ 0.0335 µg/mL)	> 125
O=[N+]([O-])c1cn2c(n1)OC[C@@H](OCc1ccc(-c3cccc(F)c3)cc1)C2	2.2 (≈ 0.813 µg/mL)	0.045 (≈ 0.0166 µg/mL)	> 125
O=[N+]([O-])c1cn2c(n1)OC[C@@H](OCc1ccc(-c3ccc(OC(F)(F)F)c([N+](=O)[O-])c3)cc1)C2	1.6 (≈ 0.769 µg/mL)	0.045 (≈ 0.0216 µg/mL)	> 125
O=[N+]([O-])c1cn2c(n1)OC[C@@H](OCc1ccc(-c3ccccc3C(F)(F)F)cc1)C2	1.6 (≈ 0.671 µg/mL)	0.077 (≈ 0.0323 µg/mL)	> 125
COc1cccc(OC)c1-c1ccc(CO[C@@H]2COc3nc([N+](=O)[O-])cn3C2)cc1	1 (≈ 0.411 µg/mL)	0.31 (≈ 0.128 µg/mL)	> 125
N#Cc1cccc(-c2ccc(CO[C@@H]3COc4nc([N+](=O)[O-])cn4C3)cc2)c1	1.3 (≈ 0.489 µg/mL)	0.12 (≈ 0.0452 µg/mL)	> 125
CSc1cccc(-c2ccc(CO[C@@H]3COc4nc([N+](=O)[O-])cn4C3)cc2)c1	0.95 (≈ 0.378 µg/mL)	0.077 (≈ 0.0306 µg/mL)	> 125

SMILES	MIC [1] [µM]	MIC [2] [µM]	IC50 (Vero) [µM]
O=[N+]([O-])c1cn2c(n1)OC[C@@H](OCc1cccc(-c3ccccc3)c1)C2	2.1 (≈ 0.738 µg/mL)	0.095 (≈ 0.0334 µg/mL)	> 125
O=[N+]([O-])c1cn2c(n1)OC[C@@H](OCc1ccc(-c3ccc(Cl)cc3)cc1)C2	2.7 (≈ 1.04 µg/mL)	0.015 (≈ 0.00579 µg/mL)	> 125
O=[N+]([O-])c1cn2c(n1)OC[C@@H](OCc1cccc(-c3ccc4ccccc4c3)c1)C2	3.2 (≈ 1.28 µg/mL)	0.12 (≈ 0.0482 µg/mL)	> 125
COc1cc(OC)cc(-c2ccc(CO[C@@H]3COc4nc([N+](=O)[O-])cn4C3)cc2)c1	0.79 (≈ 0.325 µg/mL)	0.28 (≈ 0.115 µg/mL)	> 125
CC(C)c1ccc(-c2ccc(CO[C@@H]3COc4nc([N+](=O)[O-])cn4C3)cc2)cc1	> 32	0.1 (≈ 0.0393 µg/mL)	> 125
Cc1cc(-c2ccc(CO[C@@H]3COc4nc([N+](=O)[O-])cn4C3)cc2)cc(C)c1O	1.5 (≈ 0.593 µg/mL)	0.3 (≈ 0.119 µg/mL)	> 125
COc1cccc(Cl)c1-c1ccc(CO[C@@H]2COc3nc([N+](=O)[O-])cn3C2)cc1	0.74 (≈ 0.308 µg/mL)	0.055 (≈ 0.0229 µg/mL)	> 125
O=[N+]([O-])c1cn2c(n1)OC[C@@H](OCc1cccc(-c3ccc(F)cc3)c1)C2	3.8 (≈ 1.4 µg/mL)	0.077 (≈ 0.0284 µg/mL)	> 125
O=[N+]([O-])c1cn2c(n1)OC[C@@H](OCc1cccc(-c3ccc(OC(F)F)cc3)c1)C2	2.8 (≈ 1.17 µg/mL)	0.06 (≈ 0.025 µg/mL)	> 125
O=[N+]([O-])c1cn2c(n1)OC[C@@H](OCc1ccc(-c3ccc(C(F)(F)F)c(Cl)c3)cc1)C2	0.97 (≈ 0.44 µg/mL)	0.06 (≈ 0.0272 µg/mL)	> 125
O=[N+]([O-])c1cn2c(n1)OC[C@@H](OCc1ccc(-c3ccccc3OC(F)(F)F)cc1)C2	0.97 (≈ 0.422 µg/mL)	0.035 (≈ 0.0152 µg/mL)	> 125
O=[N+]([O-])c1cccc(-c2ccc(CO[C@@H]3COc4nc([N+](=O)[O-])cn4C3)cc2)c1	0.76 (≈ 0.301 µg/mL)	0.13 (≈ 0.0515 µg/mL)	> 125
COc1ccc(-c2ccc(CO[C@@H]3COc4nc([N+](=O)[O-])cn4C3)cc2)cc1	6.8 (≈ 2.59 µg/mL)	0.065 (≈ 0.0248 µg/mL)	> 125
CC(C)Oc1ccc(-c2ccc(CO[C@@H]3COc4nc([N+](=O)[O-])cn4C3)cc2)cc1	3.8 (≈ 1.56 µg/mL)	0.25 (≈ 0.102 µg/mL)	> 125
O=[N+]([O-])c1cn2c(n1)OC[C@@H](OCc1ccc(-c3ccc(Cl)c(O)c3)cc1)C2	2.1 (≈ 0.844 µg/mL)	0.2 (≈ 0.0804 µg/mL)	> 125
O=[N+]([O-])c1cn2c(n1)OC[C@@H](OCc1ccc(-c3cccc(Cl)c3)cc1)C2	1.6 (≈ 0.617 µg/mL)	0.06 (≈ 0.0231 µg/mL)	> 125
O=[N+]([O-])c1cn2c(n1)OC[C@@H](OCc1ccc(-c3ccccc3Oc3ccccc3)cc1)C2	1.8 (≈ 0.798 µg/mL)	0.06 (≈ 0.0266 µg/mL)	> 125
O=[N+]([O-])c1cn2c(n1)OC[C@@H](OCc1ccc(-c3cccc(OCCCO)c3)cc1)C2	3.2 (≈ 1.36 µg/mL)	0.18 (≈ 0.0766 µg/mL)	> 125
O=[N+]([O-])c1cn2c(n1)OC[C@@H](OCc1ccc(-c3ccc4ccccc4c3)cc1)C2	0.87 (≈ 0.349 µg/mL)	0.045 (≈ 0.0181 µg/mL)	> 125
O=Cc1cccc(-c2ccc(CO[C@@H]3COc4nc([N+](=O)[O-])cn4C3)cc2)c1	0.57 (≈ 0.216 µg/mL)	0.14 (≈ 0.0531 µg/mL)	> 125
N#Cc1cccc(-c2cccc(CO[C@@H]3COc4nc([N+](=O)[O-])cn4C3)c2)c1	3.7 (≈ 1.39 µg/mL)	0.17 (≈ 0.064 µg/mL)	> 125

SMILES	MIC [1] [µM]	MIC [2] [µM]	IC50 (Vero) [µM]
O=Cc1ccc(-c2ccc(CO[C@@H]3COc4nc([N+](=O)[O-])cn4C3)cc2)cc1	1 (≈ 0.379 µg/mL)	0.2 (≈ 0.0759 µg/mL)	> 125
O=[N+]([O-])c1cn2c(n1)OC[C@@H](OCc1ccc(-c3ccccc3)cc1)C2	3.9 (≈ 1.37 µg/mL)	0.045 (≈ 0.0158 µg/mL)	> 125
O=[N+]([O-])c1cn2c(n1)OC[C@@H](OCc1cccc(-c3ccc(OC(F)(F)F)cc3)c1)C2	2.2 (≈ 0.958 µg/mL)	0.11 (≈ 0.0479 µg/mL)	> 125
O=[N+]([O-])c1cn2c(n1)OC[C@@H](OCc1ccc(-c3ccccc3Cl)cc1)C2	1.5 (≈ 0.579 µg/mL)	0.15 (≈ 0.0579 µg/mL)	> 125
O=[N+]([O-])c1cn2c(n1)OC[C@@H](OCc1cccc(-c3cccc(F)c3)c1)C2	2.7 (≈ 0.997 µg/mL)	0.18 (≈ 0.0665 µg/mL)	> 125
O=Cc1ccccc1-c1ccc(CO[C@@H]2COc3nc([N+](=O)[O-])cn3C2)cc1	0.78 (≈ 0.296 µg/mL)	0.08 (≈ 0.0303 µg/mL)	> 125
CSc1ccc(-c2ccc(CO[C@@H]3COc4nc([N+](=O)[O-])cn4C3)cc2)cc1	0.95 (≈ 0.378 µg/mL)	0.075 (≈ 0.0298 µg/mL)	> 125
O=[N+]([O-])c1cn2c(n1)OC[C@@H](OCc1ccc(-c3ccccc3O)cc1)C2	4.6 (≈ 1.69 µg/mL)	0.12 (≈ 0.0441 µg/mL)	> 125
COc1ccc(-c2cccc(CO[C@@H]3COc4nc([N+](=O)[O-])cn4C3)c2)cc1F	2.2 (≈ 0.879 µg/mL)	0.19 (≈ 0.0759 µg/mL)	> 125
O=[N+]([O-])c1cn2c(n1)OC[C@@H](OCc1ccc(-c3cccc(-c4ccccc4)c3)cc1)C2	0.88 (≈ 0.376 µg/mL)	0.31 (≈ 0.133 µg/mL)	> 125
O=[N+]([O-])c1cn2c(n1)OC[C@@H](OCc1ccc(-c3ccc(F)c(F)c3)cc1)C2	1.2 (≈ 0.465 µg/mL)	0.03 (≈ 0.0116 µg/mL)	> 125
O=[N+]([O-])c1cn2c(n1)OC[C@@H](OCc1ccc(-c3cccc(OCCO)c3)cc1)C2	5.4 (≈ 2.22 µg/mL)	0.46 (≈ 0.189 µg/mL)	> 125
COc1c(F)cc(-c2ccc(CO[C@@H]3COc4nc([N+](=O)[O-])cn4C3)cc2)cc1F	1.3 (≈ 0.543 µg/mL)	0.045 (≈ 0.0188 µg/mL)	> 125
COc1cc(C)c(-c2ccc(CO[C@@H]3COc4nc([N+](=O)[O-])cn4C3)cc2)c(C)c1	0.94 (≈ 0.385 µg/mL)	0.58 (≈ 0.237 µg/mL)	> 125
CSc1ccc(-c2cccc(CO[C@@H]3COc4nc([N+](=O)[O-])cn4C3)c2)cc1	0.93 (≈ 0.37 µg/mL)	0.095 (≈ 0.0378 µg/mL)	> 125
O=[N+]([O-])c1cn2c(n1)OC[C@@H](OCc1ccc(-c3ccc(-c4ccccc4)cc3)cc1)C2	> 32	0.09 (≈ 0.0385 µg/mL)	> 125
COc1ccccc1-c1ccc(CO[C@@H]2COc3nc([N+](=O)[O-])cn3C2)cc1	1.4 (≈ 0.534 µg/mL)	0.065 (≈ 0.0248 µg/mL)	> 125
CC(C)(C)c1ccc(-c2ccc(CO[C@@H]3COc4nc([N+](=O)[O-])cn4C3)cc2)cc1	> 32	0.095 (≈ 0.0387 µg/mL)	> 125
O=[N+]([O-])c1cn2c(n1)OC[C@@H](OCc1cccc(-c3ccc(C(F)(F)F)cc3)c1)C2	2.9 (≈ 1.22 µg/mL)	0.12 (≈ 0.0503 µg/mL)	> 125
